Test results: PubChem BioAssay
The source made the active and inactive calls.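 How the source made its calls, unless noted: active means mean duplicate potentiation above the buffer control mean plus 5 SD of buffer wells; inactive means the rest.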

Assays:
[1] = thallium flux activation in parental CHO cells, counter-screen for KCNQ1 potentiator project (AID 493006;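 active means duplicate-averaged activation above buffer control mean plus 5 SD of those controls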); settings: parental CHO-K1 cells, FluxOR thallium flux, at 10 µM; stronger effect = higher value
Outline: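 Assay system: Untransfected host CHO-K1 cells with FluxOR thallium dye | Probe or stimulus: Potassium/thallium depolarization pulse | Schedule: Overnight 37 °C plating, 90 min RT dye, 20 min compound | Detection: Kinetic thallium-flux fluorescence | Read-out: Max-minus-min fluorescence over baseline, percent of buffer-to-R-L3 span | Benchmarks: Low control buffer, high control R-L3 activator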

[2] = target: Potassium voltage-gated channel subfamily KQT member 1 (Homo sapiens) (UniProt P51787); test: KCNQ1 potassium channel potentiators, confirmation, FluxOR thallium flux, CHO cells, duplicates (AID 493007;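 active means potentiation averaged over duplicate wells exceeding buffer-only control mean by more than 3 SD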;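 on outcome: cells depolarized by a potassium plus thallium sulfate stimulus after compound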); settings: KCNQ1 cell line, FluxOR thallium flux fluorescence, at 10 µM; stronger effect = higher value, % of reference activator effect, buffer zero
Outline: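 Material: KCNQ1-expressing CHO cell line; Incubation: FluxOR dye loading 90 min, compound exposure 20 min, room temperature; Detection: FluxOR Tl+ flux fluorescence, 10 s baseline plus 110 s recording; Read-out: percent activation between buffer and R-L3 responses; Control set: buffer-only wells as 0% and R-L3 activator as 100%; Replication: duplicate wells per compound.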

[3] = target: Potassium voltage-gated channel subfamily KQT member 2 (Rattus norvegicus) (UniProt O88943); test: rat KCNQ2 channel potentiation, selectivity assay for KCNQ1 potentiator project, KCNQ2-CHO-K1 cells (AID 493009); settings: FluxOR thallium flux fluorescence, at 10 µM; stronger effect = higher value, scaled: buffer 0, activator control 100;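 further: assay conditions were tuned for KCNQ1 rather than KCNQ2 modulators; signal is max minus min fluorescence divided by baseline after thallium stimulus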
[4] = target: Potassium voltage-gated channel subfamily KQT member 1 (Homo sapiens) (UniProt P51787); test: KCNQ1 channel current potentiators, confirmation, orthogonal assay for KCNQ1 potentiator project, IonWorks patch clamp, KCNQ1-CHO cells (AID 493184;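 active means current rise at least 3 SD above the untreated control mean in each of two repeat wells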); settings: automated patch clamp current, at 10 µM; stronger effect = higher value
Outline: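 assay system = KCNQ1-expressing CHO cells | medium = external bath solution at pH 7.4 | probe or stimulus = 2,000 ms depolarization, -90 to +40 mV | compound dosing = 10 µM final, single point | measured by = automated voltage clamp, amphotericin B perforated patch | measure = percent current increase versus pre-compound level | replication = duplicates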

Sequence of Potassium voltage-gated channel subfamily KQT member 1 (Homo sapiens) (P51787 whole entry, looked up): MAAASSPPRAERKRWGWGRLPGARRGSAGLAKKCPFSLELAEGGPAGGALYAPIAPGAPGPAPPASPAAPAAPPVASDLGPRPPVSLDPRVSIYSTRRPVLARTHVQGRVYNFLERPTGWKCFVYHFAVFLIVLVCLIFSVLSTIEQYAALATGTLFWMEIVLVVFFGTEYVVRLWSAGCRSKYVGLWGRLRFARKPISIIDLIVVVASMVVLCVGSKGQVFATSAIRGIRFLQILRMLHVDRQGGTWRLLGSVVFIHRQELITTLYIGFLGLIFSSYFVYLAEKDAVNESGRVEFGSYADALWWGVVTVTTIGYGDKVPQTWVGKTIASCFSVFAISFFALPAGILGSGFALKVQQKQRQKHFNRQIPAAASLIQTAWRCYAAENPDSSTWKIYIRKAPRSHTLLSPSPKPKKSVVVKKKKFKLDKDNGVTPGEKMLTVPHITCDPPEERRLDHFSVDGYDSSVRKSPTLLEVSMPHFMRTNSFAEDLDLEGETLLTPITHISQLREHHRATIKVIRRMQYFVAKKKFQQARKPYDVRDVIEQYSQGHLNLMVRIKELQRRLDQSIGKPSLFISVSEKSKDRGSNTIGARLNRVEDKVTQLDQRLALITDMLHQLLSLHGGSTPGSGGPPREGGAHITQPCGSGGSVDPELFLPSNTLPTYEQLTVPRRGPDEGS
Sequence of Potassium voltage-gated channel subfamily KQT member 2 (Rattus norvegicus) (O88943 whole entry, looked up): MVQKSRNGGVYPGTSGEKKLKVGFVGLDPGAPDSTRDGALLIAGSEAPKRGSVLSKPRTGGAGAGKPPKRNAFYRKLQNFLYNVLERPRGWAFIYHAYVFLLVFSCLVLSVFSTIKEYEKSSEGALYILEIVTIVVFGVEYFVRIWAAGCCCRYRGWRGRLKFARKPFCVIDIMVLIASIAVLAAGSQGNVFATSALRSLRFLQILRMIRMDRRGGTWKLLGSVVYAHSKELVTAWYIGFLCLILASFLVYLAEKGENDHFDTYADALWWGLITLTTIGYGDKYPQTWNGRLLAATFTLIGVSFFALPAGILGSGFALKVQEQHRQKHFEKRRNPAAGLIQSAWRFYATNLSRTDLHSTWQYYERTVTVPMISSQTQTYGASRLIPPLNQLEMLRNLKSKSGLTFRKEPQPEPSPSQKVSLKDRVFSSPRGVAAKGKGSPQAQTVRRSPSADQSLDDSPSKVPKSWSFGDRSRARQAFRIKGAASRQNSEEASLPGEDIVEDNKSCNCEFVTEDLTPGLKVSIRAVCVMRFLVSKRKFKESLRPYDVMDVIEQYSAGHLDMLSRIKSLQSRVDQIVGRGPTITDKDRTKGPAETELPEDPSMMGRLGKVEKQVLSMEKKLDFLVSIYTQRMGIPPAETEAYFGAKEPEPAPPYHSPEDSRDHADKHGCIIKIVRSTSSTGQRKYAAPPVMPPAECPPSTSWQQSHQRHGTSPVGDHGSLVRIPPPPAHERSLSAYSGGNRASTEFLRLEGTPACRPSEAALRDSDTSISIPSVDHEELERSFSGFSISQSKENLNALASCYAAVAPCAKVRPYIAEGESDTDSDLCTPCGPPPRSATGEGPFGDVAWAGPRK

Compound | activation [1] | potentiation [2] | potentiation [3] | outcome [4] | outcome [1] | outcome [2] | outcome [3]
Cc1snnc1C(=O)NC(=S)Nc1ccccc1 | 205% (active) | 90% (active) | 270% (active) | inactive |  |  | 
Cc1noc(C)c1CSc1ncnc2sc(C)c(C)c12 |  |  |  | inactive | inactive | inactive | inactive
CCCCN(CCCC)c1cn[nH]c(=O)c1Cl |  |  |  | inactive | inactive | inactive | inactive
Fc1ccc(-n2nnc(-c3ccccc3)n2)cc1 |  |  |  | inactive | inactive | inactive | inactive
CCOC(=O)Nc1ccc2c(c1)N(CCCN(C)C)c1ccccc1CC2 |  |  |  | inactive | inactive | inactive | inactive
CCc1ccc(NC(=O)C(=O)NNC(=O)COc2cccc(OC)c2)cc1 | 164% (active) | 76% (active) | 251% (active) | inactive |  |  | 
CC(=O)Oc1c(-c2ccco2)oc2ccccc2c1=O | 216% (active) | 31% (active) | 244% (active) | inactive |  |  | 
CC(C)CSC1=NSC2=NC(=O)/C(=C\c3cccs3)C(=N)N12 |  |  |  | inactive | inactive | inactive | inactive
CSC(=S)N/N=C/c1ccccc1 | 245% (active) | 48.5% (active) | 226% (active) | inactive |  |  | 
CCCn1c(=S)[nH]c2sc3c(c2c1=O)CCCC3 | 418% (active) | 158% (active) | 434% (active) | inactive |  |  | 
CCOC(=O)c1nnn(CC(=O)Nc2cc(Cl)ccc2C)c1C(=O)OCC | 164% (active) | 33% (active) |  | inactive |  |  | inactive
COc1ccc(C(=O)NNC(=O)C(=O)Nc2ccc(C)cc2)cc1 | 254% (active) | 123% (active) | 380% (active) | inactive |  |  | 
COc1ccc(CNC(=O)C2CC(c3cccc(OC)c3)=NO2)cc1 (stereo not given) |  |  |  | inactive | inactive | inactive | inactive
CC(C)(C)C1(O)CC(C(F)(F)F)=NN1C(=O)Cc1ccc([N+](=O)[O-])cc1 (stereo not given) |  |  |  | inactive | inactive | inactive | inactive
CN1CCC(Oc2ccccc2Sc2ccc(C(F)(F)F)cc2)CC1 |  |  |  | inactive | inactive | inactive | inactive
COc1ccc(Cl)cc1NC(=O)CNc1ccc(F)cc1C |  |  |  | inactive | inactive | inactive | inactive
O=C(Nc1nnc(C2=COCCO2)o1)c1ccc(Br)cc1 | 142% (active) | 18% (active) | 169% (active) | inactive |  |  | 
Cn1c(=S)[nH]c2scc(-c3cccs3)c2c1=O | 524% (active) | 218% (active) | 500% (active) | inactive |  |  | 
Cc1ccccc1NC(=S)NNC(=O)c1csc2c1CCC(C)C2 (stereo not given) | 174% (active) | 30% (active) | 200% (active) | inactive |  |  | 
CC(C)Cc1ccc(C(C)C(=O)Nc2ccc(O)cc2)cc1 (stereo not given) |  |  |  | inactive | inactive | inactive | inactive

Compound | activation [1] | potentiation [2] | potentiation [3] | outcome [4] | outcome [1] | outcome [2] | outcome [3]
Oc1c(Cl)cc(Cl)cc1/C=N/c1nccs1 | 174% (active) |  |  | inactive |  | inactive | inactive
Cc1ccc(Cn2ncc3c(NN)ncnc32)cc1 |  |  |  | inactive | inactive | inactive | inactive
Cc1ccc(/C=N/Nc2nc(C(C)(C)C)cs2)o1 |  |  |  | inactive | inactive | inactive | inactive
Cc1cccc2sc(N(CCCN(C)C)C(=O)CCS(=O)(=O)c3ccccc3)nc12 |  |  |  | inactive | inactive | inactive | inactive
COc1ccc(CCN(C)CC(O)COc2c(C)ccc(C)c2C)cc1OC (stereo not given) |  |  |  | inactive | inactive | inactive | inactive
NNc1nc2ccc(Cl)cc2s1 |  |  |  | inactive | inactive | inactive | inactive
O=C(NC(=S)Nc1nc2c(s1)CSc1ccccc1-2)c1ccccc1 | 170% (active) | 68.5% (active) | 147% (active) | inactive |  |  | 
CNCc1ccccc1Sc1cccc2ccccc12 |  |  |  | inactive | inactive | inactive | inactive
COC(=O)c1cnn(-c2ccc(Cl)cc2)c1/C=N/NC(N)=S |  |  |  | inactive | inactive | inactive | inactive
CCOC(=O)c1sc2nc(C)[nH]c(=S)c2c1C | 198% (active) | 52% (active) | 214% (active) | inactive |  |  | 
Cc1csc(NC(=S)NC(=O)c2ccccc2)n1 |  | 32% (active) | 156% (active) | inactive | inactive |  | 
C=CCN(CC=C)C(=S)NC(=O)c1ccc([N+](=O)[O-])cc1 | 366% (active) | 137% (active) | 359% (active) | inactive |  |  | 
Cc1ccc(C(=O)COC(=O)COc2ccccc2C)cc1 |  |  |  | inactive | inactive | inactive | inactive
Cc1ccc(NC(=S)N/N=C2/CCCCc3ccccc32)cc1 | 274% (active) | 324% (active) | 484% (active) | inactive |  |  | 
CN(c1ccccc1)S(=O)(=O)c1ccc(NC(=O)c2nc(S(C)(=O)=O)ncc2Cl)cc1 |  |  |  | inactive | inactive | inactive | inactive
C/C(=N/NC(=S)Nc1cccc(C)c1)c1cccc([N+](=O)[O-])c1 |  | 44.5% (active) |  | inactive | inactive |  | inactive
O=C(C1=C(O)C(=O)N(CC2CCCO2)C1c1ccc(Cl)cc1Cl)c1ccco1 (stereo not given) |  |  |  | inactive | inactive | inactive | inactive
C=CCn1c(SCC(N)=O)nc2scc(-c3ccc(C)o3)c2c1=O | 223% (active) | 79.5% (active) | 230% (active) | inactive |  |  | 
O=c1c2ccccc2nc(-c2ccc(Cl)c(Cl)c2)n1O | 518% (active) | 244% (active) | 558% (active) | inactive |  |  | 
COc1ccc(/C=N\NC(=S)SCN2C(=O)C3CCC(C)(C2=O)C3(C)C)cc1 (stereo not given) |  |  |  | inactive | inactive | inactive | inactive

Compound | activation [1] | potentiation [2] | potentiation [3] | outcome [4] | outcome [1] | outcome [2] | outcome [3]
CC(Oc1ccccc1F)C(=O)/C=C/N(C)C (stereo not given) |  |  |  | inactive | inactive | inactive | inactive
Cc1ccnc(NS(=O)(=O)c2ccc(NC(=O)C34CC5CC(CC(C5)C3)C4)cc2)n1 |  |  |  | inactive | inactive | inactive | inactive
CSc1nc(C)cc(OCC(=O)N/N=C/c2ccccc2O)n1 |  |  |  | inactive | inactive | inactive | inactive
O=C(CCC(=O)N1CCOc2ccc(Cl)cc21)NCCCN1CCN(c2ccccc2F)CC1 |  |  |  | inactive | inactive | inactive | inactive
CC(C)(C)C1C/C(=C/c2ccccn2)C(=O)/C(=C/c2ccccn2)C1 (stereo not given) |  |  |  | inactive | inactive | inactive | inactive
Cn1c(SCc2ccc(C#N)cc2Cl)nc2ccccc21 |  |  |  | inactive | inactive | inactive | inactive
COC(=O)c1cc2c(ccc3ccccc32)oc1=O |  |  |  | inactive | inactive | inactive | inactive
CCOC(=O)Cc1csc(NC(=S)NC(=O)c2ccccc2C)n1 | 201% (active) | 45.5% (active) | 200% (active) | inactive |  |  | 
O=C(CN1C(=O)COc2ccccc21)N(Cc1cccnc1)Cc1cccc(F)c1 |  |  |  | inactive | inactive | inactive | inactive
CC(=O)c1ccc(OCc2cc(C(=O)N3CC[C@@H]4CCCC[C@H]4C3)no2)cc1 | 144% (active) | 49% (active) | 160% (active) | inactive |  |  | 
COc1cccc(NC(=S)NCCN2CCOCC2)c1 | 156% (active) | 26% (active) | 162% (active) | inactive |  |  | 
COc1cccc2sc(Nc3nnc(-c4ccccc4Cl)o3)nc12 |  | 112% (active) |  | inactive | inactive |  | inactive
Cc1cccn2c(=O)nc(SCC(=O)N3N=C(c4cccs4)CC3c3ccc(F)cc3)nc12 (stereo not given) |  |  |  | inactive | inactive | inactive | inactive
O=C(NC(=S)Nc1ccc(N2CCCCC2)c(Cl)c1)c1cccs1 | 138% (active) | 120% (active) | 232% (active) | inactive |  |  | 
COc1cc(Br)cc(/C=N/c2ncn[nH]2)c1O | 140% (active) | 18.5% (active) |  | inactive |  |  | inactive
O=C(NC(=S)N1CCCC1)c1ccc(Cl)cc1 | 150% (active) |  |  | inactive |  | inactive | inactive
CN1c2ccccc2C(O)=C(C(=S)Nc2ccc(Cl)cc2)S1(=O)=O | 139% (active) |  | 146% (active) | inactive |  | inactive | 
CCOc1ccc(C(=O)N2CCCC(c3nc(-c4ccc(C)o4)no3)C2)cc1 (stereo not given) |  |  |  | inactive | inactive | inactive | inactive
O=c1ccc(N=Nc2ccccc2)ccc1O | 322% (active) | 138% (active) | 430% (active) | inactive |  |  | 
CC1Cc2ccccc2N1C(=S)NC(=O)c1ccc(Cl)cc1Cl (stereo not given) | 214% (active) | 91.5% (active) | 248% (active) | inactive |  |  | 
